Source: PubChem (several laboratories)
The list is not random: actives were taken first. Their share in the collection is about 2.1%.
GRK2 aptamer HTS: compounds blocking aptamer binding on GRK2 – biochemical, human GRK2, bead flow cytometry, HTS, primary screen; FAM-aptamer displacement from GRK2; inhibition of aptamer binding, % at 10 µM; 330,000 compounds, 0.59% hits; AID 488847, 2010;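 active means inhibition of aptamer binding above 40%, roughly 3 SD of noise, on plates passing a quality check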;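 further: median bead fluorescence of bound FAM aptamer so fluorescent compounds give negative values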
SUMO1 PPI mod: modulators of SUMO1 protein-protein interactions, primary screen, biochemical, uHTS. SUMO1 binding to a labelled peptide, TR-FRET, 1 h. inhibition, % at 20 µM. 360,000 compounds, 0.33% hits. AID 602429, 2012; in the data active means inhibition above about 37%
Target sequence (P63165 whole entry, looked up): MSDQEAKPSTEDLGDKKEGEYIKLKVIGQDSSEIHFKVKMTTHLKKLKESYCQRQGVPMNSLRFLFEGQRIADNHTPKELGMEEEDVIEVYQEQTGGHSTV
LMPTP block: LMPTP phosphatase inhibitors, primary screen, biochemical, fluorescence intensity, uHTS. Low molecular weight phosphotyrosine protein phosphatase (Homo sapiens), P24666. recombinant LMPTP-A, OMFP fluorogenic substrate. inhibition, % at 20 µM. 360,000 compounds, 0.22% hits;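 active means compounds that cut the enzyme signal by at least half of the control window in the single-dose screen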;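 further: plate controls were DMSO wells with enzyme plus substrate for no effect and substrate without enzyme for full effect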
Target sequence (P24666 whole entry, looked up): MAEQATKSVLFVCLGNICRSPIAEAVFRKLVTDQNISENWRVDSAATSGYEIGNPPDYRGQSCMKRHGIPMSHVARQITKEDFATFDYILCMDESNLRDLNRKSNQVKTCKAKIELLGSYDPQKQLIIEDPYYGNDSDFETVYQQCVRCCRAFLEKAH
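Buffer or medium: Bis-Tris pH 6.0, DTT, detergent; Assay system: LMPTP-A enzyme; Quantity: 0.625 nM enzyme; Detection: endpoint fluorescence intensity; Times: 50 min dark incubation at room temperature; Controls: substrate-only low control, DMSO enzyme-plus-substrate high control; Doses: single 20 µM dose; Read-out: percent inhibition versus substrate-only and uninhibited controls; Reagent: 400 µM OMFP.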
DNMT1 block: human DNMT1 methyltransferase inhibitors, primary screen, biochemical, molecular beacon, fluorescence, HinP1I cleavage, uHTS; DNA (cytosine-5)-methyltransferase 1 (Homo sapiens), P26358; inhibition (reported as % activation of signal), % at 10 µM; 360,000 compounds, 0.83% hits; AID 588458, 2011; in the data active means inhibition above about 50%
Scp-1 inhibitor: Scp-1 phosphatase inhibitors, primary screen, biochemical, colorimetric, uHTS | Carboxy-terminal domain RNA polymerase II polypeptide A small phosphatase 1 (Homo … | Recombinant Scp1, phosphopeptide, malachite green phosphate absorbance | inhibition, % at 20 µM | 340,000 compounds, 0.88% hits | AID 493091, 2011;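 active means inhibition above about 50% at 20 µM, limit read from the data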;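 further: plate controls were DMSO wells with enzyme for no effect and wells lacking enzyme for full effect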
Target sequence (Q9GZU7 76-261 limits assumed): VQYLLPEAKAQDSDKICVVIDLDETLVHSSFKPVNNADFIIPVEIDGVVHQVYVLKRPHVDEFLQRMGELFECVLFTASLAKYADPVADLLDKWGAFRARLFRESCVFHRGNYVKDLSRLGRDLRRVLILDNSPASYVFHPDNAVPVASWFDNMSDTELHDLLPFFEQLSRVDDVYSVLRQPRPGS
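Times: enzyme reaction 45 min at room temperature, colour 5 min, stabilisation 30 min. Material: SCP-1 catalytic fragment, aa 76-261. Medium: Acidic Tris acetate buffer with magnesium and detergent. Signal: colorimetric free-phosphate detection, absorbance 630 nm. Read-out basis: % inhibition of SCP-1 phosphate liberation. Reagent: Phosphorylated 17-residue peptide substrate.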
STEP inh: STEP phosphatase inhibitors, primary screen, biochemical, fluorescence intensity, uHTS; Tyrosine-protein phosphatase non-receptor type 5 (Homo sapiens), P54829; 360,000 compounds, 0.25% hits; inhibition, % at 20 µM; recombinant STEP, OMFP fluorogenic substrate;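 active means inhibition at 20 µM, scaled per plate between control wells, above about 37%, limit read from the data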;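 further: 0% = DMSO with enzyme and substrate and 100% = substrate only without enzyme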
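Material: STEP (striatal-enriched tyrosine phosphatase) enzyme, cell-free; Compound dosing: 20 µM single dose in 1% DMSO; Technique: fluorescence read at 480 nm ex / 540 nm em; Times: reaction 20 min, ambient temperature; Medium: 50 mM Bis-Tris pH 6.0 with 2.5 mM DTT and 0.005% Tween 20; Also added: OMFP at 25 µM.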
* = called active by the depositor; i = inactive; / = not tested or not shown; + = active, no number.

SMILES	GRK2 aptamer HTS	SUMO1 PPI mod	LMPTP block	DNMT1 block	Scp-1 inhibitor	STEP inh
COc1ccc(Cn2cc(CN3CC(N(C)C)CS3(=O)=O)nn2)cc1 (centres undefined)	/	-2	-2	/	/	/
NS(=O)(=O)c1ccc(N/N=C/c2ccccc2C(=O)O)c([N+](=O)[O-])c1	0	-29	2	2	-2	-2
Cc1noc(C)c1S(=O)(=O)N(C)C[C@@H]1OCc2cnnn2CCCC(=O)N([C@@H](C)CO)C[C@H]1C	/	-3	1	-1	/	0
Cc1ccc(S(=O)(=O)N2C[C@]3(O)C[C@@H]4C(=O)N(c5ccccc5)C(=O)[C@@H]4C[C@]3(OC(=O)NCC3CCCCC3)C2)cc1	/	-3	-3	2	/	0
N#CC1=C(N)OC2=C(C(=O)CC(c3ccccc3)C2)C1c1ccoc1 (centres undefined)	3	3	-1	9	0	1
CCN1CCN(Cc2ccc(NC(=O)c3ccc(C)c(NC(=O)c4ccno4)c3)cc2C(F)(F)F)CC1	0	5	-3	-3	0	0
N#C/C(=C\c1ccc(OCc2ccccc2)cc1)C(=O)Nc1ccc(C(=O)O)cc1	0	/	/	/	85*	/
CCCCn1c(N)c(S(=O)(=O)c2ccc(C)cc2)c2nc3ccccc3nc21	0	39*	5	-27	3	-3
CN(C(=O)COC(=O)c1ccc(-c2ccc(O)cc2)cc1)C1CCS(=O)(=O)C1 (centres undefined)	4	39*	1	-1	-6	-1
CC(C)(C)[C@H]1COC(=O)[C@H](NC(=O)OCC2c3ccccc3-c3ccccc32)C/C=C\C[C@@H](CC(=O)N[C@H](CO)Cc2ccccc2)C(=O)N1	97*	-4	-1	-11	-4	-1
CCc1c(C)nc2c(C#N)c(C)[nH]n2c1=O	2	54*	0	5	-3	-2
CCCCC(=O)Nc1ccc(NC(=O)C2CC2)nc1	0	57*	-1	5	-4	-2
C=C1CCCC2OC(CC3=CC4/C(C)=C/CC(C)CC(/C=C(\C)C(O)C5CC(O)C(O)C(CCC(O)/C=C/C(C)=C/CCC6=NCCC(C3)C64C)O5)OC(=O)CC3OC(C(O)C1)C(O)C3O)CC(O)C2O (centres undefined)	/	-3	-1	-7	/	-1
Nc1nc(SCc2ccccc2)c2ncn(C3OC(CO)C(O)C3O)c2n1 (centres undefined)	/	2	-1	-4	-7	-1
CC1(C)C(/C=C/C=C/C=C/C=C2\N(CCCCS(=O)(=O)O)c3ccc4ccccc4c3C2(C)C)=[N+](CCCCS(=O)(=O)[O-])c2ccc3ccccc3c21	4	110*	29	88*	49	12
CC(=O)Cc1nsc(NC(=O)c2ccc(-c3ccc(Cl)cc3Cl)o2)n1	0	-8	2	-6	-9	-2
O=C(OCC(=O)N1CCN(C(=O)c2ccco2)CC1)c1cc(-c2ccc(Cl)c(Cl)c2Cl)nc2ccccc12	0	64*	3	-13	-7	2
CCCCN1C(=O)C(CC(=O)NC2CC2)CC(C(=O)N(CC)CC)=C1C (centres undefined)	/	1	-1	-3	/	-1
CC(C)(C)c1ccc(CC(=O)N2CCC2(C)C(=O)NCc2cccc3ccccc23)cc1 (centres undefined)	/	2	2	-7	/	-1
Oc1cccc(C=Nc2cccc3ccccc23)c1O	0	68*	25	-9	-7	6
CC(=O)Oc1cc(C(=O)OCC(=O)NC23CC4CC(CC(C4)C2)C3)cc(OC(C)=O)c1OC(C)=O	/	9	22	16	70*	2
CCCCCCN1CCN(C2CN(Cc3cn(Cc4cccc(C(F)(F)F)c4)nn3)S(=O)(=O)C2)CC1 (centres undefined)	/	2	0	/	/	/
CCc1nc2ccc(C(=O)NCCCn3ccnc3)cn2c1N(C)Cc1ccc(Cl)cc1	/	-12	-6	4	/	2
Cc1nn(C)c(C)c1/C=C(\C#N)S(=O)(=O)c1ccc(F)cc1	/	-6	-1	4	/	-2
COC(=O)c1ccccc1-c1c2ccc(=N)cc-2oc2cc(N)ccc12	0	i	i	+	5	i
CCOc1cc(NC(=O)c2cnccn2)c(OCC)cc1NC(=O)c1cccc(F)c1	68*	/	/	/	/	/
O=C(NCc1cccc(C(F)(F)F)c1)C1C(=O)Nc2ccccc2C(=O)N1C1CCCC1 (centres undefined)	/	3	0	/	/	/
CCc1nc(N)nc(N)c1-c1ccc(Cl)c(N=[N+]=[N-])c1	/	9	58*	-8	5	-1
